In article PMC4004768 (The Journal of antibiotics, 2013):

Tests used:
[1] = system: B. subtilis ATCC 6633; assay: propidium iodide uptake; type: cell-based, Bacillus subtilis; conditions: B. subtilis ATCC 6633, lower efficiency than nisin
[2] = cited from earlier work
[3] = system: B. subtilis ATCC6633; assay: antimicrobial activity assay in liquid medium; type: cell-based, Bacillus subtilis
[4] = system: B. subtilis ATCC 6633; assay: membrane potential by flow cytometry with DiOC2; type: cell-based, Bacillus subtilis; conditions: 0, 0.2, 2, 20 μM, triplicate flow cytometry
In short: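 Flow cytometry on bacteria exposed to the test compound at 0, 0.2, 2 and 20 μM, with DiOC2 as the membrane-potential dye. The read-out is mean fluorescence intensity averaged over triplicate measurements. An alternative read-out is the ratio of fluorescence at 610 and 530 nm.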

[5] = specific activity against B. subtilis ATCC6633, liquid medium

Geobacillin I
efficiency in PI uptake relative to nisin [1]: two-fold lower
stability at physiological pH compared to nisin [2]: higher stability
MIC relative to nisin ([3]; B. subtilis ATCC 6633, higher MIC compared to nisin): four-fold higher
IC50 [3, 5]: 0.56 ± 0.01 µM
MIC [3, 5]: 1.0 µM
change in mean fluorescence intensity (MFI), DiOC2 [4]: significant decrease
